# Bioassay records: PubChem, several laboratories
# ATG4B inh – inhibitors of human ATG4B cysteine protease; inhibition, % at 8.33 µM; Q9Y4P1; 0.51% of 340,000 active; AID 504462; ATG4B cleavage of LC3-PLA2, NBD-HPC fluorescence, 1 h; in the data active means inhibition above about 40%
# Arrestin-AP2 inh – blocks beta-arrestin peptide binding to AP2 adaptin; FITC-arrestin peptide / GST-AP2 beads, flow cytometry; AP2 beta2 appendage carries R879A mutation; inhibition, % at 10 µM; 0.31% of 340,000 active; AID 504490;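 active means inhibition above a set limit, near 3 SD of compounds lacking own fluorescence, cut at about 54% in these data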
#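 System: GST-AP2 R879A glutathione beads | Also added: FITC-arrestin peptide, 50 nM | Times: 12 min plus 1 h, RT | Signal: Bead flow cytometry, FITC channel | Buffer or medium: PBS with 0.05% Tween 20 and 0.1% BSA | Read-out basis: Percent drop in bead-associated FITC signal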
# Granule exo inh – blocks lytic granule exocytosis. TALL-104 LAMP-1 surface exposure, flow cytometry; cells stimulated with thapsigargin and PMA. inhibition, % at 10 µM. 0.66% of 360,000 active;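 active means inhibition above about 55%, limit read from the data; inconclusive means no clear call, values can overlap the other calls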
# ABCB6 inh MLPCN – blocks the human ABCB6 transporter | K562-ABCB6 porphyrin accumulation, flow cytometry, 1 h; stronger effect = lower value | fluorescence ratio to DMSO, % at 10 µM | 0.19% of 360,000 active | AID 602162;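 active means fluorescence ratio to DMSO below 75%, the collection mean minus 3 SD; inconclusive means too few cells collected in the well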;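 further: signal is porphyrin accumulated inside mitochondria; lower ratio means ABCB6 inhibition with less porphyrin fluorescence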
# NRP1-CendR mod – alters CendR peptide binding to human NRP-1 | inhibition, % at 25 µM | 0.85% of 360,000 active | FAM-RPARPAR peptide binding to NRP-1, fluorescence polarization | O14786;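 active means inhibition or corrected inhibition above about 18%, plus a signal ratio from 0.5 to 1.5, limit read from the data, passing the limit was not always enough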
# Myeloid diff 2 – promotes myeloid progenitor differentiation | AID 624256 | ER-HoxA9 myeloid progenitors, lysozyme-GFP differentiation, flow cytometry | 1% of 360,000 active | calls only at 10 µM;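 active means normalized GFP-positive differentiation at or above the plate's own cutoff, the solvent-only control mean plus 3 SD; inconclusive means no clear call, values can overlap the other calls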;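 further: cells exposed to compound for four days before flow analysis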
# ABCB6 blocker 1 – blocks the human ABCB6 transporter; shares compounds with ABCB6 inh MLPCN; 700 tested, under 10 active; AID 602430; K562-ABCB6 porphyrin accumulation, flow cytometry, 1 h; stronger effect = lower value; ratio response (% of DMSO), % at 10 µM;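 active means repeat-averaged ratio response below 75% of DMSO, the collection mean minus 3 SD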;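 further: median porphyrin fluorescence at 575 nm with 488 nm excitation from mitochondria; lower ratio means less porphyrin signal so ABCB6 inhibition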
# A number is an active result; . = inactive; ? = inconclusive; / = no result given. Compounds with a hit are over-represented: about 3.3% of the library has one in this group of screens.
SMILES,ATG4B inh,Arrestin-AP2 inh,Granule exo inh,ABCB6 inh MLPCN,NRP1-CendR mod,Myeloid diff 2,ABCB6 blocker 1
COCCN(C(=O)COC(=O)/C=C/c1ccc(SC)cc1)c1c(N)n(Cc2ccccc2)c(=O)[nH]c1=O,.,.,.,.,.,.,/
Cc1cc(C)c(C#N)c(N2CCN(Cc3ccccc3)CC2)n1,.,.,.,47,.,.,.
Cc1cnc(NC(=O)c2sc(Nc3ccccc3)nc2N)o1,.,.,.,19,.,.,.
CCNC(=O)CC1C(=O)N(c2ccc(C)cc2)C(=O)N1CCc1sccc1C (centres undefined),.,.,.,.,.,.,/
COc1cc(C2=NOC(C(=O)N3CCCc4ccccc43)C2)cc(OC)c1OC (centres undefined),.,.,.,64,.,.,.
COc1ccc(OC)c(NC(=O)C2(C)CCN2Cc2cccc(OC)c2OC)c1 (centres undefined),/,/,.,71,.,.,.
COc1cccc(-c2nnc(SCC3CNC(=O)O3)n2-c2ccc(Cl)cc2)c1 (centres undefined),.,.,.,67,.,.,.
CCOC(=O)c1ccc(S(=O)(=O)N2CCC(C(=O)OCC)CC2)cc1,.,.,.,60,.,.,.
Cc1nn(Cc2ccccc2)c(C)c1NC(=O)CSc1nc2c(c(C(F)(F)F)n1)CCc1ccccc1-2,.,/,.,.,.,.,/
CCOC(=O)C1CCN(S(=O)(=O)c2ccc(OCC)cc2)CC1,.,.,.,.,.,.,.
COc1cc2c(C(=O)NCCN(C)C)cn(CC(C)C)c(=O)c2cc1OC,.,.,.,69,.,.,.
CCOc1ccc(C(=O)CCC(=O)Nc2cc(C)ccn2)cc1,.,.,.,74,.,.,.
CCOC(=O)c1c(NC(=O)CCN2C(=O)c3ccccc3C2=O)sc(C(=O)OC(C)C)c1C,.,.,.,70,.,.,.
COc1ccc(C)cc1NC(=O)CNC(c1ccccc1)c1ccc(C)cc1 (centres undefined),.,.,.,.,.,/,/
CCCCCCOC(=O)C[N+](C)(C)CCOC1CC2CCC1(C)C2(C)C (centres undefined),.,.,.,.,.,.,/
CCC(NC(=O)Nc1cc(C)on1)(C(F)(F)F)C(F)(F)F,.,.,.,.,.,.,/
CCOC(=O)c1c(NC(=O)CSc2nnc(C)o2)sc(C)c1C,.,.,.,.,.,.,/
Cn1nnnc1Sc1ncnc2scc(-c3ccc(Cl)cc3)c12,.,.,.,.,.,.,/
COc1ccc(-c2cc(C(=O)Nc3ccc(OC)c(OC)c3)[nH]n2)c(C)c1,/,/,.,70,.,.,.
COc1ccc(OC)c(NC(=O)CN2CCC(NC(=O)c3ccccc3C)CC2)c1,.,.,.,.,.,.,/
CCOC(=O)C1=CCN(S(=O)(=O)c2ccccc2Br)C1c1ccc(F)cc1 (centres undefined),/,/,.,.,.,.,/
N#CCCN(C(=O)COC(=O)CSc1ccc(Cl)cc1)c1ccccc1,.,.,.,.,.,.,/
O=C(CSc1nnc(-c2ccc(F)cc2)o1)Nc1ccc(S(=O)(=O)N2CCCCCC2)cc1,.,.,.,31,.,.,.
CCOC(=O)N1CCN(S(=O)(=O)c2ccc(F)c(C(=O)Nc3cccc(C)c3C)c2)CC1,.,.,.,72,.,.,.
O=C(CCN1CCC2CCC(C2)C1)c1ccccc1 (centres undefined),.,.,.,.,.,.,/
SMILES,ATG4B inh,Arrestin-AP2 inh,Granule exo inh,ABCB6 inh MLPCN,NRP1-CendR mod,Myeloid diff 2,ABCB6 blocker 1
Cc1cccc(NC(=O)CSc2nc(=O)n(CCCN3CCOCC3)c3c2CCCC3)c1C,/,/,.,.,.,.,/
Fc1ccc(CNc2ncnc3cc(Cl)ccc23)cc1,.,.,.,9.0,.,.,.
CCN(CC(=O)Nc1ccccc1C(F)(F)F)C(=O)c1oc2ccc(OC)cc2c1C,.,.,.,.,.,.,/
COc1cc(-c2cc3nc(NCCc4ccc(S(N)(=O)=O)cc4)ccn3n2)cc(OC)c1OC,/,/,.,60,.,.,.
CC(=O)Nc1cccc(NC(=O)c2sc3ncn(CC(=O)N4CCCCC4)c(=O)c3c2C)c1,.,.,.,.,.,.,.
CC1CCCCN1S(=O)(=O)c1ccc(N(C(=O)c2cnccn2)C(C(=O)NC2CCCC2)c2cccs2)cc1 (centres undefined),.,.,.,70,.,.,.
Cc1ccc(OCC(O)CNC(=O)c2ccccc2C(=O)O)cc1 (centres undefined),.,.,.,71,.,.,.
COC(=O)c1ccc(-c2ccc(F)cc2)nc1C,.,.,.,63,.,.,.
O=[N+]([O-])c1cnc2nc(-c3ccncc3)nn2c1O,.,.,.,.,.,.,/
CCOC(=O)C1CCN(S(=O)(=O)c2ccc(Cl)s2)CC1,.,.,.,68,.,.,.
COc1ccc(CCN2CC(C(=O)NCCc3ccc(C(F)(F)F)cc3)CCC2=O)cc1 (centres undefined),.,.,.,.,.,.,/
O=C(c1ccco1)N1CCC(c2nc3c(nnn3Cc3ccc(F)cc3)c(=O)[nH]2)CC1,.,.,.,.,.,.,.
COc1ccc(Nc2nnc(-c3ccc(O)cc3)c3ccccc23)cc1,.,.,.,.,.,/,/
N#Cc1c(N)n(CCNC(=O)c2ccc(Cl)cc2)c2nc3ccccc3nc12,.,.,.,.,.,.,/
CCOc1ccc(-c2cncc3nccn23)cc1,/,/,.,65,.,.,.
COc1ccccc1NS(=O)(=O)c1cccc(NC(=O)NCCCl)c1,.,.,.,.,.,.,/
Cc1nn(C(C)(C)C)c(OC(=O)c2cccs2)c1S(=O)(=O)c1ccccc1,.,.,.,74,.,.,.
COC(=O)/C=C1\N/C(=N/c2nc(C)c3cc(OC)ccc3n2)NC1=O,.,.,.,.,.,.,/
CC(CN1CCCC1)OC(=O)COc1ccccc1 (centres undefined),.,.,.,72,.,.,.
Cc1cc(N2C(=O)CC(Cc3ccccc3)C2=O)no1 (centres undefined),.,.,.,72,.,.,.
CCCNC(=O)Cn1cnc2sc(C(=O)Nc3cc(OC)c(OC)c(OC)c3)c(C)c2c1=O,.,.,.,.,.,.,.
COc1ccc(OC)c(NC(=O)NCc2cccnc2)c1,.,.,.,.,.,.,/
CCOC(=O)c1[nH]c(C)c(C(=O)OCC(=O)NCc2ccc(OC)c(OC)c2)c1C,.,.,.,.,.,.,/
COc1cc(C(=O)OCC(=O)NC2CCCCC2)cc(OC)c1OC,.,.,.,.,.,.,/
CC1CC(C)CN(c2ncc3c(n2)CC(c2ccccc2Cl)CC3=O)C1 (centres undefined),.,.,.,.,.,.,/
COc1ccc(-n2nnnc2S(=O)(=O)Cc2ccc(C(=O)O)cc2)cc1,.,.,.,.,.,.,/
